# Data published in article PMC8962836 (Journal of Alzheimer's disease : JAD, 2016).
# “And” between values parts separate entries of the source, which are not always exact repeats. Equal values may be shown once. “Also recorded” adds a separate entry of the source.
# Experiments:
# 3xTgAD mouse model = conditions: cited from earlier work
# Aβ levels = conditions: cited from earlier work
# [1] = tested on: Aβ42-induced LTP impairment in hippocampal slices; type: cell-based, mouse; conditions: compound 650 nM co-administered with Aβ42 (200 nM, 20 min)
# How it was run: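 Mouse transverse hippocampal slices (400 μm) were kept in an interface chamber at 29°C. Aβ42 oligomers were formed overnight at 4°C in ACSF, then diluted in vehicle. Test compound (Tween-80/DMSO stock diluted in vehicle) was perfused with Aβ42 for 20 min before tetanization, and responses were recorded for 120 min. Data are % of control or (co-treatment/Aβ42 alone)×100; mean ± SEM, repeated-measures two-way ANOVA.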
# [2] = Pharmacokinetic assessment in plasma; type: in vivo, ICR mice
# How it was run: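 Male ICR mice (54 total; 3 groups of 18) were dosed i.p. with test compound in Tween-80 + DMSO diluted with vehicle. Plasma was separated by centrifugation (11,000 rpm, 5 min), stored at –80°C, and 25 μl was processed for LC/MS/MS. Calibration standards were spiked into heparinized blank mouse plasma at 3.00–10,000 ng/ml.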
# [3] = tested on: calpain (calpain-generated spectrin fragment around 145 kDa); test: Spectrin western blotting of hippocampal homogenates after in vivo treatment; set-up: species or system mouse
# How it was run: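 Hippocampi were taken from mice given test compound or vehicle. Tissue was homogenized in 62.5 mM Tris-HCl pH 6.8, 3% LDS, 1 mM DTT, held 10 min at 4°C, sonicated and centrifuged (20,000 rpm, 5 min). Extracts (15 μg/lane; vehicle also 20 μg) ran on 3–8% Tris-Acetate gels. Blots were probed with spectrin and β-III-tubulin antibodies (1:1,000) for the ~145 kDa calpain fragment.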
# WT mice = conditions: mouse, in vivo, ip
# mice = conditions: mouse, in vivo
# AβPP/PS1 mice [4] = test: Contextual fear conditioning; type: in vivo, mouse
# How it was run: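 AβPP/PS1 and WT littermates got daily vehicle or test compound (Tween-80/DMSO, then vehicle-diluted). Training: one mouse per room, 2 min in the conditioning chamber, 0.50 mA foot shock for 2 s in the last 2 s, then 30 s more before returning to the home cage. Contextual freezing was scored. Investigators were blind to treatment and genotype; n = 8–18 per group; mean ± SEM, one-way ANOVA.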
# AβPP/PS1 mice [5] = test: 2-day radial-arm water maze; type: in vivo, mouse
# How it was run: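 2-day RAWM in AβPP/PS1 and WT littermates given vehicle or test compound daily. Compounds were dissolved in Tween-80 + DMSO, then diluted with vehicle. Mice were trained […] to find a goal-arm platform, alternating visible and hidden platform. Investigators were blind to treatment and genotype. Data are mean ± SEM, analysed by two-way repeated-measures ANOVA.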
# calpain 1 = conditions: read-out: IC50 calpain 1; cited from earlier work
# [6] = daily treatment from age 2 months until 7 months
smiles,measurement,setting,value
CCN(CC)Cc1ccc(/C=C/c2ccccc2C(=O)NC(Cc2ccccc2)C(=O)C(N)=O)cc1 (centres unmarked) [A-705253],Activity in 3xTgAD mouse model,3xTgAD mouse model,"rescuing memory defects, and reducing levels of BACE enzyme, Aβ deposits, and overall neuroinflammation"
CC(C)C[C@H](NS(=O)(=O)c1ccccc1)C(=O)N[C@@H](C(C)C)[C@@H](O)c1c(-c2ccccc2)c1=O [BDA-410],Effect on Aβ levels,Aβ levels,do not have any effect on Aβ levels
CC(C)C[C@H](NC(=O)[C@H]1O[C@@H]1C(=O)O)C(=O)NCCCCN=C(N)N [E64],Effect on Aβ levels,Aβ levels,do not have any effect on Aβ levels
O=C(NCc1cn(-c2ccc(F)cc2)nn1)[C@H](Cc1cscn1)NC(=O)[C@H]1O[C@@H]1C(=O)O [NYC488],Rescue of Aβ42-induced LTP impairment (phenotypic screening),[1],robust results; also recorded: surpassed E64 benchmark in the LTP rescue assay
same,Absolute bioavailability,"[2]; i.p., equimolar dose (7.57/7.86/7.83 mg/kg)",41.3%
same,Half-life,"[2]; plasma, i.p., equimolar dose (7.57/7.86/7.83 mg/kg)",0.6 h and ~ 0.6 h
same,Absorption,[2]; upon i.p. injection,rapidly absorbed
same,Prevention of calpain-generated spectrin fragments in hippocampus,"[3]; i.p. treatment for 12 days, same doses as PK",dramatically reduced the amount of fragments
same,Ability to cross the blood-brain barrier and inhibit calpain in the brain,[3]; inferred from spectrin fragment decrease after systemic administration,cross the blood-brain barrier (BBB) and inhibit calpain in the brain
same,Maximum tolerated dose (MTD),WT mice,200 mg/kg
same,Clinical signs of toxicity after acute single dose at MTD,mice,No clinical signs of toxicity
same,Contextual fear memory defect in AβPP/PS1 mice,"AβPP/PS1 mice [4]; daily treatment from age 2 months until 3 months, 7.57/7.86/7.83 mg/kg",ameliorated the defect in contextual fear memory
same,Contextual fear memory defect in AβPP/PS1 mice,AβPP/PS1 mice [4]; [6],ameliorated the defect in contextual fear memory
same,RAWM performance of WT littermates,"AβPP/PS1 mice [5]; WT littermates, treatment 2 to 3 months of age",did not affect the WT littermate performance
same,Spatial memory defect (2-day RAWM) in AβPP/PS1 mice,AβPP/PS1 mice [5]; daily treatment from age 2 months until 3 months,ameliorated the defect in spatial memory; also recorded: ameliorated the deficit in RAWM performance
same,Spatial memory defect (2-day RAWM) in AβPP/PS1 mice,AβPP/PS1 mice [5]; [6],ameliorated the defect in spatial memory
same,IC50,calpain 1,< 100 nM
